Source: ChEMBL document CHEMBL5303300, “EUbOPEN Chemogenomics Library - Multiplex” (2023)
Where “and” joins values, the source holds several entries; their conditions need not be identical. Equal values may be shown once.

Tested on: U2OS
Assay: Multiplex assay against U2OS
Format: toxicity, cell-based
Conditions: human, number of replicates 2
In short: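 Live cells carried four stains from seeding: Hoechst33342, BioTracker Green Microtubule Cytoskeleton Dye, MitoTracker Red and Annexin V Alexa Fluor 680. They were imaged on a CQ1 microscope at 37°C and 5% CO2 after compound addition. Using CellPathfinder machine-learning gating, cells were split into Hoechst high-intensity objects or normal cells, normal cells into healthy, pyknosed or fragmented nuclei, and pyknosed cells into mitotic or apoptotic; tubulin, mitochondrial-mass and membrane-permeability phenotypes are per cents of healthy-nucleus cells.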

[1] = 12 h, 1 µM, compound concentration 1 uM
[2] = 12 h, 10 µM, compound concentration 10 uM
[3] = 24 h, 1 µM, compound concentration 1 uM
[4] = 24 h, 10 µM, compound concentration 10 uM
[5] = 48 h, 1 µM, compound concentration 1 uM
[6] = 48 h, 10 µM, compound concentration 10 uM

CC(C)(C)c1cnc(CSc2cnc(NC(=O)C3CCNCC3)s2)o1 [BMS-387032]
Population Apoptotic (%) [1]: 83% and 88% | Population Healthy Nuclei (%) [1]: 60% and 73% | Population Hoechst High Intensity Objects (%) [1]: 1% and 0% | Population Membrane Permeable-Phenotype (%) [1]: 8% and 3% | Population Mitochondria Different-Phenotype (%) [1]: 2% and 4% | Population Mitotic Cells (%) [1]: 16% and 12% | Population Normal (%) [1]: 98% and 100% | Population Pyknosed Nuclei (%) [1]: 10% and 19% | Population Tubulin-Different-Phenotype (%) [1]: 80% and 82% | Total Cell Count [1]: 61 and 128 | Population Apoptotic (%) [2]: 85% and 65% | Population Healthy Nuclei (%) [2]: 32% and 71% | Population Hoechst High Intensity Objects (%) [2]: 0% and 1% | Population Mitochondria Different-Phenotype (%) [2]: 7% and 11% | Population Mitotic Cells (%) [2]: 14% and 35% | Population Normal (%) [2]: 100% and 98% | Population Pyknosed Nuclei (%) [2]: 17% and 22% | Population Apoptotic (%) [3]: 66% and 94% | Population Fragmented Nuclei (%) [3]: 22% and 9% | Population Healthy Nuclei (%) [3]: 62% and 69% | Population Hoechst High Intensity Objects (%) [3]: 1% and 0% | Population Membrane Permeable-Phenotype (%) [3]: 8% and 1% | Population Mitochondria Different-Phenotype (%) [3]: 5% | Population Normal (%) [3]: 98% and 100% | Population Pyknosed Nuclei (%) [3]: 15% and 21% | Population Tubulin-Different-Phenotype (%) [3]: 75% and 77% | Total Cell Count [3]: 60 and 163 | Population Apoptotic (%) [4]: 87% and 78% | Population Healthy Nuclei (%) [4]: 32% and 41% | Population Hoechst High Intensity Objects (%) [4]: 0% | Population Mitochondria Different-Phenotype (%) [4]: 21% and 25% | Population Mitotic Cells (%) [4]: 12% and 21% | Population Normal (%) [4]: 100% and 99% | Population Pyknosed Nuclei (%) [4]: 18% and 46% | Population Tubulin-Different-Phenotype (%) [4]: 57% and 52% | Population Apoptotic (%) [5]: 68% and 93% | Population Fragmented Nuclei (%) [5]: 23% and 8% | Population Healthy Nuclei (%) [5]: 55% and 66% | Population Hoechst High Intensity Objects (%) [5]: 0% | Population Mitochondria Different-Phenotype (%) [5]: 6% and 5% | Population Normal (%) [5]: 100% | Population Pyknosed Nuclei (%) [5]: 21% and 25% | Population Tubulin-Different-Phenotype (%) [5]: 89% and 80% | Total Cell Count [5]: 89 and 235 | Population Apoptotic (%) [6]: 84% and 94% | Population Healthy Nuclei (%) [6]: 21% and 9% | Population Hoechst High Intensity Objects (%) [6]: 0% and 4% | Population Membrane Permeable-Phenotype (%) [6]: 80% and 41% | Population Mitochondria Different-Phenotype (%) [6]: 40% and 52% | Population Mitotic Cells (%) [6]: 15% and 5% | Population Normal (%) [6]: 100% and 95% | Population Pyknosed Nuclei (%) [6]: 27% and 75% | Population Tubulin-Different-Phenotype (%) [6]: 50% and 76%

CS(=O)(=O)c1ccc(C(=O)Nc2ccc(F)c(COc3ccc(Br)cc3CNCCO)c2)c(Cl)c1.O=CO
Population Apoptotic (%) [1]: 50% and 63% | Population Healthy Nuclei (%) [1]: 75% and 84% | Population Hoechst High Intensity Objects (%) [1]: 0% | Population Mitotic Cells (%) [1]: 50% and 36% | Population Apoptotic (%) [2]: 85% and 58% | Population Healthy Nuclei (%) [2]: 80% and 77% | Population Hoechst High Intensity Objects (%) [2]: 2% and 0% | Population Mitotic Cells (%) [2]: 14% and 41% | Population Apoptotic (%) [3]: 62% and 73% | Population Healthy Nuclei (%) [3]: 74% and 90% | Population Hoechst High Intensity Objects (%) [3]: 0% | Population Mitotic Cells (%) [3]: 37% and 26% | Population Apoptotic (%) [4]: 90% and 71% | Population Healthy Nuclei (%) [4]: 68% | Population Hoechst High Intensity Objects (%) [4]: 0% | Population Apoptotic (%) [5]: 83% | Population Healthy Nuclei (%) [5]: 81% and 87% | Population Hoechst High Intensity Objects (%) [5]: 0% | Population Mitotic Cells (%) [5]: 16% | Population Apoptotic (%) [6]: 66% and 89% | Population Healthy Nuclei (%) [6]: 45% and 67% | Population Hoechst High Intensity Objects (%) [6]: 0%
